# Assay results: PubChem BioAssay
# Values without a mark were called inactive. Records with an inconclusive call do not appear. Active and inactive are the calls of the source.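 Rule for the calls, unless noted: active = viability increase at or above a cutoff of the median across tested compounds plus 3 SD (cut at about 8.5% in these data, passing the limit was not always enough); inconclusive = some gains above the cutoff, reason not given; inactive = the rest.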
# Legend:
# [1] = OD615 S. cerevisiae growth inhibition, permissive medium, pilot counter-assay, permissive growth control for S. cerevisiae lifespan shortening project (AID 705;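 active = growth inhibition above 25% in both replicates, a cutoff set 3 SD above the mean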); conditions: OD615, 24 h, at 10 µM, hits give high values
# Method in brief: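 System – S. cerevisiae with engineered DeaD lifespan system · Buffer or medium – SC raffinose/galactose permissive medium · Schedule – cells pre-grown 4 h, then 24 h compound exposure, 30 °C humidified · Technique – culture turbidity as optical density at 615 nm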
# [2] = Restrictive medium S. cerevisiae growth inhibition, OD615, pilot screen of yeast lifespan reduction project, restrictive growth control (AID 706;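 active = growth inhibition above a set limit, 3 SD over mean compound inhibition, in both replicates, cut at about 43% in these data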;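 note: modified DeaD lifespan yeast strain shifted to restrictive glucose medium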); conditions: OD615, 48 h, at 10 µM, hits give high values
# Method in brief: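 Material: engineered S. cerevisiae DeaD strain / Medium: glucose-based CSMM-D restrictive medium / Compound: single dose of 10 µM compound final, 0.25% DMSO / Timing: 4 h pre-incubation, 48 h exposure at 30 °C / Technique: OD615 absorbance reading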
# [3] = viability gain of MRP-1-high H69AR cells under doxorubicin, pilot screen, MRP-1 activator project, CellTiter-Glo, duplicate (AID 807); conditions: H69AR viability with doxorubicin, CellTiter-Glo luminescence; at 10 µM; hits give high values;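 note: compound pretreatment 18-22 h then 72 h combined with doxorubicin; 0% = doxorubicin alone and 100% = vehicle without doxorubicin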
# [4] = growth suppression of beta-catenin knockout HCT116, pilot screen, human colon tumor cells (AID 823;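 active = cell viability at or below a set limit in both duplicate runs, the limit being the all-compound median minus 4 SD, cut at about 23% in these data, passing the limit was not always enough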;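 note: 0% = wells killed by 20 µM Hyamine and 100% = untreated DMSO cell wells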); conditions: CellTiter-Glo, 60 h, at 10 µM, hits give low values
# [5] = growth suppression of PTEN-deleted HCT116, pilot screen, cell-based, HCT116 clonal line, CellTiter-Glo (AID 824;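 active = viability at or below 27.92% in each of two runs, the all-compound median minus 4 SD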;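 note: 0% = 20 µM Hyamine control and 100% = vehicle cell control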); conditions: 60 h, at 10 µM, hits give low values
# [6] = inhibitors of the yeast RAM network, pilot screen, dse1pr::URA3 reporter, 5-FOA selection (AID 869;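 active = inhibition over a set limit, the all-compound mean plus 3 SD, in both replicate runs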;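 note: 0% = DMSO wells with no growth and 100% = 10 µM 1-NA-PP1 with full growth; RAM network block rescues cells from 5-FOA so hits raise OD615 growth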); conditions: S. cerevisiae dse1pr::URA3 5-FOA growth, OD615, 2 d; at 10 µM; hits give high values; strain carries analog-sensitive mutant Cbk1 kinase
# [7] = RAM signaling pathway blockade in yeast – S. cerevisiae, Pdr1DBD-CYC8 efflux-inhibited sensitized strain, primary screen (AID 1298;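 active = RAM network inhibition above 8.4% in each of two replicates, 3 SD over the compound average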;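 note: 0% = DMSO untreated cells without growth and 100% = 10 µM 1-NA-PP1 full growth; higher means more yeast growth rescued from 5-FOA killing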); conditions: S. cerevisiae cbk1-as DSE1-URA3 strain, 5-FOA growth OD615, 2 d; at 50 µM; hits give high values
Compound,growth inhibition [1] [%],growth inhibition [2] [%],viability increase [3],viability [4] [%],viability [5] [%],inhibition [6] [%],RAM network inhibition [7] [%]
CCOC(=O)/C(C#N)=C1/C=Nc2ccccc2N1,-4.26,-1.09,-1.54%,103,89.8,-0.42,0.25
CN1CCN(C(=O)c2ccccc2NC(=O)c2cccs2)CC1,-11,-8.35,-2.33%,98.5,91.7,0.45,2.03
O=C(c1ccc(CN2CCc3ccccc3C2)cc1)N1CCCCC1,4.87,3.72,-2.43%,94.2,93.9,3.59,4.9
O=C(O)c1ccc(Cl)c2c1C1C=CCC1C(c1ccccn1)N2 (stereo unspecified),-7.86,8.06,-2.57%,98.3,94.6,2.31,1.25
Cc1ccc2nc(-c3ccccc3)cc(C(=O)O)c2c1,-9.89,8.96,-2.12%,95.3,87.8,1.46,3.9
O=C(COc1ccc(Cl)cc1)Nc1nnc(-c2ccc3c(c2)CCCC3)o1,-12.6,-12.9,-1.94%,101,96.5,3.45,1.21
C(=N\c1nccs1)/c1cccnc1,-7.2,-11.4,-0.86%,108,100,0.235,2.23
CCC(C)Sc1nc2c(c(=O)n1C)SC(C)C2 (stereo unspecified),-11.3,7.98,-0.66%,91.6,91.8,2.51,4.01
O=C(NCCSCc1ccco1)c1ccc(CN2CCOCC2)cc1,-10.4,-27,-1.57%,101,99.7,1.59,2.06
Oc1c(C(c2cccs2)N2CCN(c3ccc(F)cc3)CC2)sc2ncnn12 (stereo unspecified),0.78,-6.24,13.4% (active),105,90.9,0.495,8.63
COc1ccc(NC(=O)c2cnn3c(C(F)(F)F)cc(-c4ccco4)nc23)cc1OC,-11.5,-12.4,-0.73%,96.5,93,1.89,2.09
COc1ccc(CNc2nc3c(c(=O)[nH]c(=O)n3C)n2Cc2ccccc2C)cc1,-14.8,-13.7,-4.3%,96.2,89.5,2.08,2.1
CCN1CCN(C(c2cccs2)C(C)NC(=O)c2cccc(OC)c2)CC1 (stereo unspecified),-2.49,-14.8,-2.25%,103,89.7,-0.09,-0.01
CCOc1ccc(C2CC(c3ccc(CC)cc3)n3nc(N)nc3N2)cc1 (stereo unspecified),1.88,21,2.68%,91.5,83.5,1.54,3.52
CNS(=O)(=O)c1ccc(Oc2ccc(S(=O)(=O)NC)cc2)cc1,2.02,2.91,-0.17%,86.7,83.9,2,3.27
Cc1cc(C(=O)NCc2cccs2)n(-c2ccccc2)n1,-10.7,-6.11,0.91%,102,90.6,1.03,5.86
CCOc1ccc(OCC)c(Nc2cc(C)nc3nc(C)nn23)c1,-13.3,-2.15,-6.5%,53.1,46.6,0.055,6.18

Compound,growth inhibition [1] [%],growth inhibition [2] [%],viability increase [3],viability [4] [%],viability [5] [%],inhibition [6] [%],RAM network inhibition [7] [%]
Cn1c(=O)c2c(nc(CN3CCN(CCO)CC3)n2Cc2ccccc2Cl)n(C)c1=O,4.8,-2.67,-3.91%,98.2,96.2,0.875,4.94
Cc1cc(Oc2ccccc2)nc2ccc(O)cc12,-1.63,3.26,-5.89%,89.9,80.2,1.14,-0.04
O=C(NCC1COc2ccccc2O1)C1CCCN(S(=O)(=O)c2cccc3cccnc23)C1 (stereo unspecified),-2.58,-19.5,0.43%,71.8,72.9,2.7,3.24
COc1ccccc1-n1c(=O)[nH]c2c(C(N)=O)nc(C3CCCCC3)nc21,-7.19,-5.21,-3.33%,94.7,77.5,1.55,2.69
CCOC(=O)N1CCN(C(=O)CSc2nnc(Cn3c(=O)sc4ccccc43)n2C)CC1,-12.9,-13,-2.25%,98.4,95.8,1.69,1.9
CCCSc1nc2c(cnn2-c2ccc(C)c(C)c2)c(=O)[nH]1,-8.57,-3.42,-1.72%,93.2,69.9,2.58,4.37
CCOC(=O)Cc1c(C)nc2c(-c3ccccc3)c[nH]n2c1=O,-9.38,-14.3,-5.95%,76.8,76.5,1.96,10.5
Nc1nc(SCC(=O)OCc2ccccc2)[nH]c(=O)c1NC(=O)c1ccco1,-8.4,-11.7,-1.48%,101,98.7,1.36,-0.54
COC(=O)c1c(NC(=O)c2nc3ccccc3s2)sc2c1CCN(C(C)=O)C2,7.87,1.73,-6.02%,71.7,68,4,5.96
C=CCOC(=O)C1=C(C)N(C)C(=O)NC1c1cc2c(cc1Br)OCO2 (stereo unspecified),0.155,-0.035,-1.27%,88.1,91.8,1.38,5.32
O=C(Nc1nnc(C2CC2)s1)c1cc(-c2ccccc2)nn1-c1ccccc1,2.87,30.2,-0.61%,76.6,71.9,2.71,3.62
COc1cccc(C2CC(c3cccc(Br)c3)n3nc(N)nc3N2)c1 (stereo unspecified),2.54,4.69,-0.49%,96.7,90.3,0.475,5.95
OCc1cn(-c2ccccc2)nc1-c1ccc(-c2nn(-c3ccccc3)cc2CO)cc1,3.83,-4.29,-4.72%,102,95.1,1.8,5.84
Cc1cc(C)n(C(=O)CCN2C(=O)c3ccccc3C2=O)n1,-14.3,5.39,2%,94.9,103,-0.64,-0.15
c1csc(CCNc2ncnc3sc4c(c23)CCC4)c1,-5.19,13.9,-5.93%,39.9,50.1,0.385,-0.9
CSCCC(NC(=O)c1c(C)oc2c1CCCC2)C(=O)O (stereo unspecified),-2.84,-12.1,-0.78%,98.5,95.9,1.46,0.21
